Laboratory results as given in ChEMBL document CHEMBL4842395, “Design and Synthesis of Oleanolic Acid Trimers to Enhance Inhibition of Influenza Virus Entry” (ACS Med Chem Lett, 2021).
Numbered stars: 1 amine (or outer) side, 2 acyl side, 3 side chain; on linkers, the order of the positions; unused ones are H or OH. Bridge positions count the residues as written; N and C are the ends. Square brackets hold non-standard residues; d marks the D form. Peptide text beside a SMILES is read from it. I, II: the chains in the order shown. X1 = O=C(O)C1(OCCCCC(=O)[*:2])C[C@H](O)[C@@H](N[*:1])[C@H]([C@H](O)[C@H](O)CO)O1; X2 = O=C(NCCCCCCN[*:1])c1cc(C(=O)NCCCCCCN[*:2])cc(C(=O)NCCCCCCN[*:3])c1

Columns and labels:
Hemagglutinin = Hemagglutinin (Influenza A virus, UniProt B4URE7); test: Inhibition of CM5 chip immobilized Influenza A virus (A/Viet Nam/1203/2004(H5N1)) HA by SPR method
Influenza A virus [1] = test: Antiviral activity against Influenza A virus (A/WSN/1933(H1N1)) infected in MDCK cells assessed as s reduction in virus-induced cytopathic effect after 40 hrs incubation by CellTiter-Glo assay; type: functional, organism-based
Outline: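 CPE-based dose–response in MDCK cells infected with A/WSN/33 (H1N1), using the CellTiter-Glo viability read-out. Medium with 1% DMSO was the negative control and oseltamivir phosphate the positive control. IC50 is the concentration giving 50% inhibition of virus-induced CPE. Means of duplicate samples from three independent experiments.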

[2] = Cytotoxicity against MDCK cells assessed as reduction in cell viability by CellTiter-Glo assay; type: cell-based, Canis lupus familiaris; details: dog
Outline: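 Viability of normal, uninfected MDCK cells measured by CellTiter-Glo. Medium containing 1% DMSO was the negative control. CC50 is the concentration that reduces viability by 50%.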

[3] = Selectivity ratio of CC50 for MDCK cells to IC50 for Influenza A virus A/WSN/33(H1N1) infected in MDCK cells; type: toxicity, cell-based; details: dog, read-out: Ratio CC50/IC50
Outline: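 Selectivity index calculated as CC50 (uninfected MDCK cells, CellTiter-Glo) divided by IC50 (inhibition of A/WSN/33 H1N1-induced CPE in MDCK cells).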

Influenza A virus [4] = test: Antiviral activity against Influenza A virus (A/WSN/1933(H1N1)) infected in MDCK cells assessed as suppression of M2 protein expression at early stage of infection measured after 2 hrs post infection by Western blot analysis; type: functional
Outline: (§1)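 Time-of-addition study in MDCK cells infected with A/WSN/33 (H1N1). Compound was present during one of five windows: 0–10, 0–2, 2–5, 5–8 or 8–10 h, corresponding to entry (0–2 h), replication/translation (2–8 h) and release (8–10 h). M2 and NP protein levels were compared with a DMSO control.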

Influenza A virus [5] = test: Antiviral activity against Influenza A virus (A/WSN/1933(H1N1)) infected in MDCK cells assessed as suppression of NP protein expression measured after 2 hrs post infection by Western blot analysis; type: functional; outline: as §1
Influenza A virus [6] = test: Antiviral activity against Influenza A virus (A/WSN/1933(H1N1)) infected in MDCK cells assessed as inhibition of virus-induced cytopathic effect at 100 uM measured after 40 hrs incubation by inverted microscpic imaging analysis; type: functional
Outline: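 MDCK cells infected with influenza A/WSN/33 (H1N1), with compounds at 100 μM. Viral CPE judged by direct microscopic observation. DMSO served as the negative control and oseltamivir phosphate as the positive control. Triplicate experiments, with standard deviations.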

[7] = molecular target: Hemagglutinin (Influenza A virus (A/Puerto Rico/8/1934(H1N1)), UniProt P03452); test: Binding affinity to CM5 chip immobilized Influenza A virus (A/Michigan/45/2015) (H1N1)) hemagglutin assessed as dissociation constant by surface plasmon resonance assay
Influenza A virus [8] = test: Antiviral activity against Influenza A virus (A/Hong Kong/4801/2014 (H3N2)) infected in cells assessed as reduction in infected cells; type: functional, organism-based
Influenza B virus = test: Antiviral activity against Influenza B virus (B/Sichuan/531/2018(Victoria)) infected in cells assessed as reduction in infected cells; type: functional, organism-based
[9] = Selectivity index, ratio of CC50 for MDCK cells to IC50 for antiviral activity against Influenza A virus (A/Hong Kong/4801/2014 (H3N2)); type: toxicity; details: dog, read-out: Ratio CC50/IC50
[10] = Selectivity index, ratio of CC50 for MDCK cells to IC50 for antiviral activity against Influenza A virus (B/Sichuan/531/2018(Victoria)); type: toxicity; details: dog, read-out: Ratio CC50/IC50

Hemagglutinin (Influenza A virus (A/Puerto Rico/8/1934(H1N1)), UniProt P03452), sequence (P03452 whole entry): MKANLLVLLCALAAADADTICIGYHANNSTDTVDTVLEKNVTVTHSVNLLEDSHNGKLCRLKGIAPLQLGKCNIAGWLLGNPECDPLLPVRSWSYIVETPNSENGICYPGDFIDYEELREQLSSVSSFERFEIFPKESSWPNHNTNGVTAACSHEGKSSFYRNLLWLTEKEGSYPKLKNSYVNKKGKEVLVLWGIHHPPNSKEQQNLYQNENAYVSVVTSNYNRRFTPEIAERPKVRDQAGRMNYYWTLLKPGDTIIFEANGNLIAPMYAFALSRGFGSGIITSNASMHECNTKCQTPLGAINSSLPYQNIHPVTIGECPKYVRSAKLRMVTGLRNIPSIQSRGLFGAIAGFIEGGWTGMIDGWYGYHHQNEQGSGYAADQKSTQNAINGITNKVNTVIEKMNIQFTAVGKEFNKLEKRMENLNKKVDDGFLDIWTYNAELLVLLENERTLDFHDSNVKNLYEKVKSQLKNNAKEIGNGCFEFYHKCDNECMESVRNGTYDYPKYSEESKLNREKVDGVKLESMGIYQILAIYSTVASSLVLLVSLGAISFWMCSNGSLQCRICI
Hemagglutinin, sequence (B4URE7 whole entry): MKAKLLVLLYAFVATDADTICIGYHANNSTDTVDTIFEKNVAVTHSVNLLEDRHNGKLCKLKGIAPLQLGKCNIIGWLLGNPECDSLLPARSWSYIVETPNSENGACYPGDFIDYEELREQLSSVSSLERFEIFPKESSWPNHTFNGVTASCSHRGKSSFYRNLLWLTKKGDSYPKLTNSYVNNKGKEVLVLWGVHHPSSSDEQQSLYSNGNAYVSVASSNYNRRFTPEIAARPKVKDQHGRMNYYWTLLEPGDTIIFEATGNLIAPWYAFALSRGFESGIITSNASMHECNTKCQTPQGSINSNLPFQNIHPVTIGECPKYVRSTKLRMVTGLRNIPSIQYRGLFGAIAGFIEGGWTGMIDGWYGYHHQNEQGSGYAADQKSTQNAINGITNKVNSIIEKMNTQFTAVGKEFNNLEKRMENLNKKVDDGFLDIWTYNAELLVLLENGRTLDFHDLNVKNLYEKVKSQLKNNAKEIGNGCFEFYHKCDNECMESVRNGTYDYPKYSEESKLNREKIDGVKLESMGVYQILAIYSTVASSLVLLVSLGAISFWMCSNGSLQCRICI

Structure (SMILES)	Kd (Hemagglutinin) [µM]	IC50 (Influenza A virus [1]) [µM]	CC50 [2] [µM]	selectivity ratio [3]	inhibition (INH) (Influenza A virus [4]) [%]	inhibition (INH) (Influenza A virus [5]) [%]	inhibition at 100 µM (Influenza A virus [6]) [%]	Kd [7] [µM]	IC50 (Influenza A virus [8]) [µM]	IC50 (Influenza B virus) [µM]	selectivity ratio [9]	selectivity ratio [10]
CC(=O)N[C@H]1[C@H]([C@H](O)[C@H](O)CO)OC(OCCCCC(=O)NCC(=O)N[C@@H](CO)C(=O)NCC(=O)N[C@@H](CO)C(=O)N[C@@H](C)C(=O)N[C@@H](CO)C(=O)NCC(=O)N[C@@H](CO)C(=O)NCC(=O)NCCCCCCNC(=O)c2cc(C(=O)NCCCCCCNC(=O)CNC(=O)[C@H](CO)NC(=O)CNC(=O)[C@H](CO)NC(=O)[C@H](C)NC(=O)[C@H](CO)NC(=O)CNC(=O)[C@H](CO)NC(=O)CNC(=O)CCCCOC3(C(=O)O)C[C@H](O)[C@@H](NC(C)=O)[C@H]([C@H](O)[C@H](O)CO)O3)cc(C(=O)NCCCCCCNC(=O)CNC(=O)[C@H](CO)NC(=O)CNC(=O)[C@H](CO)NC(=O)[C@H](C)NC(=O)[C@H](CO)NC(=O)CNC(=O)[C@H](CO)NC(=O)CNC(=O)CCCCOC3(C(=O)O)C[C@H](O)[C@@H](NC(C)=O)[C@H]([C@H](O)[C@H](O)CO)O3)c2)(C(=O)O)C[C@@H]1O (some centres not stated) (I: Ac-[X1]GSGSASGSG / II: Ac-[X1]GSGSASGSG / III: Ac-[X1]GSGSASGSG; linker I:C-II:C-III:C via X2)	0.446	–	–	–	–	–	–	–	–	–	–	–
CC1(C)CC[C@]2(C(=O)NCCCCc3cn(Cc4cc(Cn5cc(CCCCNC(=O)[C@]67CCC(C)(C)C[C@H]6C6=CC[C@@H]8[C@@]9(C)CC[C@H](O)C(C)(C)[C@@H]9CC[C@@]8(C)[C@]6(C)CC7)nn5)cc(Cn5cc(CCCCNC(=O)[C@]67CCC(C)(C)C[C@H]6C6=CC[C@@H]8[C@@]9(C)CC[C@H](O)C(C)(C)[C@@H]9CC[C@@]8(C)[C@]6(C)CC7)nn5)c4)nn3)CC[C@]3(C)C(=CC[C@@H]4[C@@]5(C)CC[C@H](O)C(C)(C)[C@@H]5CC[C@]43C)[C@@H]2C1	–	0.23	> 100	> 435	>90	>90	> 80	2.63	4.58	1.87	> 21.8	> 53.5
